Where a SMILES comes first, the peptide text is derived from it. [ ]: non-standard residue; d: D form. The star is where a group is joined. X1 = Nc1nccc(-c2ccc(C(=O)*)s2)n1; Ahx = NCCCCCC(=O)O
What was measured:
[1] = target: T1, RAC-gamma serine/threonine-protein kinase (Homo sapiens, UniProt Q9Y243); assay: Inhibition of PKBgamma in presence of 100 uM ATP
Procedure, shortened: (§1)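 Kinetic phosphorylation assays with PKA catalytic subunit (PKAc) or PKB catalytic subunit (PKBc) at fixed ATP. ATP Km values taken as 20 for PKAc and 100 for PKBc.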

[2] = target: T2, Rho-associated protein kinase 2 (Homo sapiens, UniProt O75116); assay: Displacement of ARC583 from ROCK2
Target sequence in this assay (O75116 whole entry): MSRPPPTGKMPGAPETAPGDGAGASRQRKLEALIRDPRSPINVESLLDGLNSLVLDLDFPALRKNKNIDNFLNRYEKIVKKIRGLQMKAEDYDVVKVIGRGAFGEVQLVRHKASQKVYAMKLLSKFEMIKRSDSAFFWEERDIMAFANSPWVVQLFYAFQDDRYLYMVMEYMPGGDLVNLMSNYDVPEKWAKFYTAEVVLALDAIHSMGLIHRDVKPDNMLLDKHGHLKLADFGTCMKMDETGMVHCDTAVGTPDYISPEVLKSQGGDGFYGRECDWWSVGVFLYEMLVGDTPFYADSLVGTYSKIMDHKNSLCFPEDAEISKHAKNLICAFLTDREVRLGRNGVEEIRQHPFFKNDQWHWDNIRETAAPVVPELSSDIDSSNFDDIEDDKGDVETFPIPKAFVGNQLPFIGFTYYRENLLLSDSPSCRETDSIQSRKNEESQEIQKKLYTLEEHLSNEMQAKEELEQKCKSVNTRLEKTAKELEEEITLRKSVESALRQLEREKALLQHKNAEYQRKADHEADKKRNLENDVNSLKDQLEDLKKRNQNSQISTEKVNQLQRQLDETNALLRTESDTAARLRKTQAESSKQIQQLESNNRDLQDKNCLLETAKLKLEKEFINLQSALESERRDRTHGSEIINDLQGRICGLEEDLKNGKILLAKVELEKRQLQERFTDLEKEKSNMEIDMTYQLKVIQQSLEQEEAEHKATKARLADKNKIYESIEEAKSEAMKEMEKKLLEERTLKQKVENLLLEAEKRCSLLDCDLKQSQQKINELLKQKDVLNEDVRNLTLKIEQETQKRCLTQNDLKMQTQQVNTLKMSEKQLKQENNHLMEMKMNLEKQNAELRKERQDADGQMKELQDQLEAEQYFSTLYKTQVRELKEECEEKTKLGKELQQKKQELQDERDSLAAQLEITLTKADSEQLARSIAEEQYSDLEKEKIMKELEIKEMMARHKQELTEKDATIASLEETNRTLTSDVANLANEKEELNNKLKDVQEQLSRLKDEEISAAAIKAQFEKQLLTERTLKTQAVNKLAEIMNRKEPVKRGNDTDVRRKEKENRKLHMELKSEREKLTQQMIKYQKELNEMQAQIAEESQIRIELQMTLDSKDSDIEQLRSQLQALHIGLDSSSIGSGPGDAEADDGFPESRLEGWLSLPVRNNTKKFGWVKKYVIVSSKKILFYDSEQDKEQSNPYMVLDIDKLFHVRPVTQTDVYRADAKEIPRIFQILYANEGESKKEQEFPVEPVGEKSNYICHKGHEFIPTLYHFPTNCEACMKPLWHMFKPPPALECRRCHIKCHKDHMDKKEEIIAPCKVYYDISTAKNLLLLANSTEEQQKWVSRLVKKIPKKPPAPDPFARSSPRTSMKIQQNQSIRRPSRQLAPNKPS

[3] = target: T3, cAMP-dependent protein kinase catalytic subunit alpha (Homo sapiens, UniProt P17612); assay: Inhibition of PKACalpha in presence of 100 uM ATP; conditions: read-out: IC50; procedure, shortened: as §1
[4] = target: T3, cAMP-dependent protein kinase catalytic subunit alpha; assay: Inhibition of PKACalpha in presence of […]
[5] = target: AMP-activated protein kinase (AMPK) alpha-1/beta-1/gamma-1 (Homo sapiens) (UniProt P54619+Q9Y478+Q13131); assay: Inhibition of AMPK alpha-1/beta-1/gamma-1 at 100 nM relative to control; type: protein-complex assay
Procedure, shortened: (§2)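 Kinase panel screen with inhibitor at 100 nM and ATP at about the Km of each kinase. Activity is given as percent inhibition relative to control incubations with the inhibitor omitted. Values are means of duplicate determinations, with the spread reported as the difference between duplicates.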

[6] = target: Aurora kinase A (Homo sapiens) (UniProt O14965); assay: Inhibition of Aurora A at 100 nM relative to control; procedure, shortened: as §2
[7] = target: Calcium/calmodulin-dependent protein kinase type 1D (Homo sapiens) (UniProt Q8IU85); assay: Inhibition of CaMK 1delta at 100 nM relative to control; procedure, shortened: as §2
[8] = target: Calcium/calmodulin-dependent protein kinase type II subunit alpha (Homo sapiens) (UniProt Q9UQM7); assay: Inhibition of CaMK2alpha at 100 nM relative to control; procedure, shortened: as §2
[9] = target: Calcium/calmodulin-dependent protein kinase type II subunit beta (Homo sapiens) (UniProt Q13554); assay: Inhibition of CaMK2beta at 100 nM relative to control; procedure, shortened: as §2
[10] = target: Cyclin-dependent kinase 2/cyclin A (Homo sapiens) (UniProt P24941+P20248+P78396); assay: Inhibition of CDK2/cyclin A at 100 nM relative to control; type: protein-complex assay; procedure, shortened: as §2
[11] = target: Serine/threonine-protein kinase Chk1 (Homo sapiens) (UniProt O14757); assay: Inhibition of CHK1 at 100 nM relative to control; procedure, shortened: as §2
[12] = target: Serine/threonine-protein kinase Chk2 (Homo sapiens) (UniProt O96017); assay: Inhibition of CHK2 at 100 nM relative to control; procedure, shortened: as §2
[13] = target: Death-associated protein kinase 3 (Homo sapiens) (UniProt O43293); assay: Inhibition of DAPK3 at 100 nM relative to control; procedure, shortened: as §2
[14] = target: Glycogen synthase kinase-3 alpha (Homo sapiens) (UniProt P49840); assay: Inhibition of GSK3alpha at 100 nM relative to control; procedure, shortened: as §2
[15] = target: Glycogen synthase kinase-3 beta (Homo sapiens) (UniProt P49841); assay: Inhibition of GSK3-beta at 100 nM relative to control; procedure, shortened: as §2
[16] = target: Maternal embryonic leucine zipper kinase (Homo sapiens) (UniProt Q14680); assay: Inhibition of MELK at 100 nM relative to control; procedure, shortened: as §2
[17] = target: Ribosomal protein S6 kinase alpha-5 (Homo sapiens) (UniProt O75582); assay: Inhibition of MSK1 at 100 nM relative to control; procedure, shortened: as §2
[18] = target: Ribosomal protein S6 kinase alpha-4 (Homo sapiens) (UniProt O75676); assay: Inhibition of MSK2 at 100 nM relative to control; procedure, shortened: as §2
[19] = target: Ribosomal protein S6 kinase beta-1 (Homo sapiens) (UniProt P23443); assay: Inhibition of p70S6 at 100 nM relative to control
Procedure, shortened: (§3)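 Kinase panel screen with the inhibitor at 100 nM and ATP at a concentration of about Km for each kinase. Activity was expressed as percent inhibition relative to control incubations that lacked inhibitor. Values are means of duplicate determinations, and the difference between the duplicates is also reported.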

[20] = target: Serine/threonine-protein kinase PAK 3 (Homo sapiens) (UniProt O75914); assay: Inhibition of PAK3 at 100 nM relative to control; procedure, shortened: as §2
[21] = target: Serine/threonine-protein kinase PAK 4 (Homo sapiens) (UniProt O96013); assay: Inhibition of PAK4 at 100 nM relative to control; procedure, shortened: as §2
[22] = target: Serine/threonine-protein kinase PAK 6 (Homo sapiens) (UniProt Q9NQU5); assay: Inhibition of PAK6 at 100 nM relative to control; procedure, shortened: as §2
[23] = target: Serine/threonine-protein kinase pim-1 (Homo sapiens) (UniProt P11309); assay: Inhibition of PIM1 at 100 nM relative to control; procedure, shortened: as §2
[24] = target: Serine/threonine-protein kinase pim-2 (Homo sapiens) (UniProt Q9P1W9); assay: Inhibition of PIM2 at 100 nM relative to control; procedure, shortened: as §2
[25] = target: T3, cAMP-dependent protein kinase catalytic subunit alpha; assay: Inhibition of PKA Calpha at 100 nM relative to control; procedure, shortened: as §2
[26] = target: RAC-alpha serine/threonine-protein kinase (Homo sapiens) (UniProt P31749); assay: Inhibition of PKBalpha at 100 nM relative to control; procedure, shortened: as §2
[27] = target: RAC-beta serine/threonine-protein kinase (Homo sapiens) (UniProt P31751); assay: Inhibition of PKBbeta at 100 nM relative to control; procedure, shortened: as §2
[28] = target: T1, RAC-gamma serine/threonine-protein kinase; assay: Inhibition of PKBgamma at 100 nM relative to control; procedure, shortened: as §2
[29] = target: Protein kinase C alpha type (Homo sapiens) (UniProt P17252); assay: Inhibition of PKCalpha at 100 nM relative to control; procedure, shortened: as §2
[30] = target: Protein kinase C beta type (Homo sapiens) (UniProt P05771); assay: Inhibition of PKCbeta1 at 100 nM relative to control; procedure, shortened: as §2
[31] = target: Protein kinase C beta type (Homo sapiens) (UniProt P05771); assay: Inhibition of PKCbeta2 at 100 nM relative to control; procedure, shortened: as §2
[32] = target: Protein kinase C delta type (Homo sapiens) (UniProt Q05655); assay: Inhibition of PKCdelta at 100 nM relative to control; procedure, shortened: as §2
[33] = target: Protein kinase C epsilon type (Homo sapiens) (UniProt Q02156); assay: Inhibition of PKCepsilon at 100 nM relative to control; procedure, shortened: as §2
[34] = target: Protein kinase C gamma type (Homo sapiens) (UniProt P05129); assay: Inhibition of PKCgamma at 100 nM relative to control; procedure, shortened: as §2
[35] = target: Protein kinase C eta type (Homo sapiens) (UniProt P24723); assay: Inhibition of PKCeta at 100 nM relative to control; procedure, shortened: as §2
[36] = target: Protein kinase C iota type (Homo sapiens) (UniProt P41743); assay: Inhibition of PKCiota at 100 nM relative to control; procedure, shortened: as §2
[37] = target: Serine/threonine-protein kinase D1 (Homo sapiens) (UniProt Q15139); assay: Inhibition of PKCmu at 100 nM relative to control; procedure, shortened: as §2
[38] = target: Protein kinase C theta type (Homo sapiens) (UniProt Q04759); assay: Inhibition of PKCtheta at 100 nM relative to control; procedure, shortened: as §2
[39] = target: Protein kinase C zeta type (Homo sapiens) (UniProt Q05513); assay: Inhibition of PKCzeta at 100 nM relative to control; procedure, shortened: as §2
[40] = target: Serine/threonine-protein kinase D2 (Homo sapiens) (UniProt Q9BZL6); assay: Inhibition of PKD2 at 100 nM relative to control; procedure, shortened: as §2
[41] = target: Serine/threonine-protein kinase D3 (Homo sapiens) (UniProt O94806); assay: Inhibition of PKD3 at 100 nM relative to control; procedure, shortened: as §2
[42] = Inhibition of PKG1 at 100 nM relative to control; procedure, shortened: as §2
[43] = target: cGMP-dependent protein kinase 2 (Homo sapiens) (UniProt Q13237); assay: Inhibition of PKG2 at 100 nM relative to control; procedure, shortened: as §2
[44] = target: cAMP-dependent protein kinase catalytic subunit PRKX (Homo sapiens) (UniProt P51817); assay: Inhibition of PRKX at 100 nM relative to control; procedure, shortened: as §2
[45] = target: Rho-associated protein kinase 1 (Homo sapiens) (UniProt Q13464); assay: Inhibition of ROCK1 at 100 nM relative to control; procedure, shortened: as §2
[46] = target: T2, Rho-associated protein kinase 2; assay: Inhibition of ROCK2 at 100 nM relative to control; procedure, shortened: as §2
Target sequence in this assay (O75116 whole entry, looked up): as the sequence (O75116 whole entry) above

[47] = target: Ribosomal protein S6 kinase alpha-1 (Homo sapiens) (UniProt Q15418); assay: Inhibition of RSK1 at 100 nM relative to control; procedure, shortened: as §2
[48] = target: Ribosomal protein S6 kinase alpha-3 (Homo sapiens) (UniProt P51812); assay: Inhibition of RSK2 at 100 nM relative to control; procedure, shortened: as §2
[49] = target: Ribosomal protein S6 kinase alpha-2 (Homo sapiens) (UniProt Q15349); assay: Inhibition of RSK3 at 100 nM relative to control; procedure, shortened: as §3
[50] = target: Serine/threonine-protein kinase Sgk1 (Homo sapiens) (UniProt O00141); assay: Inhibition of SGK1 at 100 nM relative to control; procedure, shortened: as §3
[51] = target: Serine/threonine-protein kinase Sgk2 (Homo sapiens) (UniProt Q9HBY8); assay: Inhibition of SGK2 at 100 nM relative to control; procedure, shortened: as §3
[52] = target: Proto-oncogene tyrosine-protein kinase Src (Homo sapiens) (UniProt P12931); assay: Inhibition of SRC at 100 nM relative to control; procedure, shortened: as §3
[53] = target: 3-phosphoinositide-dependent protein kinase 1 (Homo sapiens) (UniProt O15530); assay: Inhibition of PDK1 at 100 nM relative to control

T1 sequence (Q9Y243 whole entry): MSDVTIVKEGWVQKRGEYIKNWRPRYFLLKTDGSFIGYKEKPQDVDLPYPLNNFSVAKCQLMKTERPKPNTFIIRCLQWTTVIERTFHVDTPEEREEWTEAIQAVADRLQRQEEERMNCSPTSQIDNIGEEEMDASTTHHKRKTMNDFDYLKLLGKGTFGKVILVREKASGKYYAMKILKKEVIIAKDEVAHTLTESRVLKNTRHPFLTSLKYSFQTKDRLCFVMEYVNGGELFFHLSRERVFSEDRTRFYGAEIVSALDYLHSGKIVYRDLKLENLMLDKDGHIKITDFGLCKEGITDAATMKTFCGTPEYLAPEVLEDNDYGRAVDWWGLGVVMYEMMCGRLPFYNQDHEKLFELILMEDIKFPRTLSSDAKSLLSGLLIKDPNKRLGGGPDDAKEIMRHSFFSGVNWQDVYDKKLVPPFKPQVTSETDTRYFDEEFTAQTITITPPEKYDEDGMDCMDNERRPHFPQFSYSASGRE
Chain of Protein kinase C beta type (Homo sapiens) (P05771 2-671 limits assumed): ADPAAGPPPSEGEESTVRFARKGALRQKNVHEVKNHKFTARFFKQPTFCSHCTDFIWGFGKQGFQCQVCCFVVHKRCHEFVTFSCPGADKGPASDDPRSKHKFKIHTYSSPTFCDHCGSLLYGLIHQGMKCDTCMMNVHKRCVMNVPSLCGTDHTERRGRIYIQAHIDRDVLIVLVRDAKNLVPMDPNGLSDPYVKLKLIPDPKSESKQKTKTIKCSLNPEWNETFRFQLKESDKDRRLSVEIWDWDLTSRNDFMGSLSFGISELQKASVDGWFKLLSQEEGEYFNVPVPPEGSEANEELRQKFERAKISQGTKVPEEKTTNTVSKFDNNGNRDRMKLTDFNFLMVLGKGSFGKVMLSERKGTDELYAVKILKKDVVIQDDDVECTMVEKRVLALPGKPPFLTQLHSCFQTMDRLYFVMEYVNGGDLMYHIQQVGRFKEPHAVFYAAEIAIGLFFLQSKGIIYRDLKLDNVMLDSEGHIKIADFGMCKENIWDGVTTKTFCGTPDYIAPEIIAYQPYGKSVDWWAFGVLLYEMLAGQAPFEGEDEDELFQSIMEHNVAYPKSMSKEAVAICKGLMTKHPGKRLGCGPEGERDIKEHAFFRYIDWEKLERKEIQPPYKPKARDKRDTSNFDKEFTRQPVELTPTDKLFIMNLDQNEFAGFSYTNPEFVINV
Chain of Proto-oncogene tyrosine-protein kinase Src (Homo sapiens) (P12931 2-536 limits assumed): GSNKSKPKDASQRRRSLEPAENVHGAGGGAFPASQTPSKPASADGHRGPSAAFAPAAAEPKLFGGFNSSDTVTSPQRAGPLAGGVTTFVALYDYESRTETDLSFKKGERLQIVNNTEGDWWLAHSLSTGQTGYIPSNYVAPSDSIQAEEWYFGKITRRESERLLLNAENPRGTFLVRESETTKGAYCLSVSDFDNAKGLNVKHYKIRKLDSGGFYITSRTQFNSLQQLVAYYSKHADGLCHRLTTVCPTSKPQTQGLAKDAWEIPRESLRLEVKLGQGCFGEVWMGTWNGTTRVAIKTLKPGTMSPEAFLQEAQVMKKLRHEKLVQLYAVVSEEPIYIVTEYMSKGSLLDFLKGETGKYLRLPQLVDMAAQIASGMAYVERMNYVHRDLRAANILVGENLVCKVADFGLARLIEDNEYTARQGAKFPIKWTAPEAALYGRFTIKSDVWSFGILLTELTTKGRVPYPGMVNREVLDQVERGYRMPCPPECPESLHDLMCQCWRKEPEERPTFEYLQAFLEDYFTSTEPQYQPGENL
Chain of Calcium/calmodulin-dependent protein kinase type 1D (Homo sapiens) (Q8IU85 whole entry, looked up): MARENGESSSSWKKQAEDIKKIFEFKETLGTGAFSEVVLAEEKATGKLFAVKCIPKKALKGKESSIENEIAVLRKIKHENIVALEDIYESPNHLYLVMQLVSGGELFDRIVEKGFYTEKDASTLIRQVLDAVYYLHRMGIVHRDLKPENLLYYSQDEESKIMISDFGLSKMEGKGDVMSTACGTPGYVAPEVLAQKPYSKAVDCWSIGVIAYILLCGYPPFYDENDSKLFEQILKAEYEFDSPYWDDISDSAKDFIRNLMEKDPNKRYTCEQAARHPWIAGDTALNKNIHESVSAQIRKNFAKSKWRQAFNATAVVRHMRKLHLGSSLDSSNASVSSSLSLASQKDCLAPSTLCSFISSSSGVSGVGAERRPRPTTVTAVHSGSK
Chain of Protein kinase C theta type (Homo sapiens) (Q04759 whole entry, looked up): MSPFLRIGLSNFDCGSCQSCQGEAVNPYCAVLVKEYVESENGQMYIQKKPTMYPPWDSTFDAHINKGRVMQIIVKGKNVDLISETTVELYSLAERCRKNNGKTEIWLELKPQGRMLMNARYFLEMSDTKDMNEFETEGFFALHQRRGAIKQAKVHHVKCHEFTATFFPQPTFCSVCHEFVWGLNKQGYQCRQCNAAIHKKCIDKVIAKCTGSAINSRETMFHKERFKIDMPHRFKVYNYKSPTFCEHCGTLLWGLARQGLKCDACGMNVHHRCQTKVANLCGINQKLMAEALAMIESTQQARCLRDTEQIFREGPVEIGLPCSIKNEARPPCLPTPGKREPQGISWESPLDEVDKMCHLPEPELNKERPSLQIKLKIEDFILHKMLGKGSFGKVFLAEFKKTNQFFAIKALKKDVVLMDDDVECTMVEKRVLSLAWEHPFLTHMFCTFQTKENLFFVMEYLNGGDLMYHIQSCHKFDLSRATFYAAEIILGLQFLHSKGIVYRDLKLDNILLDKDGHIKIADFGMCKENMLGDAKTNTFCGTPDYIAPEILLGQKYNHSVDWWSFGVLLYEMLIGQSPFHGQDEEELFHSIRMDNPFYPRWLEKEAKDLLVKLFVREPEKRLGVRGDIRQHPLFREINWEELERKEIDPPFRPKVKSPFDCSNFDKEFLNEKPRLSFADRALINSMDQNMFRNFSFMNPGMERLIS
Chain of Calcium/calmodulin-dependent protein kinase type II subunit beta (Homo sapiens) (Q13554 whole entry): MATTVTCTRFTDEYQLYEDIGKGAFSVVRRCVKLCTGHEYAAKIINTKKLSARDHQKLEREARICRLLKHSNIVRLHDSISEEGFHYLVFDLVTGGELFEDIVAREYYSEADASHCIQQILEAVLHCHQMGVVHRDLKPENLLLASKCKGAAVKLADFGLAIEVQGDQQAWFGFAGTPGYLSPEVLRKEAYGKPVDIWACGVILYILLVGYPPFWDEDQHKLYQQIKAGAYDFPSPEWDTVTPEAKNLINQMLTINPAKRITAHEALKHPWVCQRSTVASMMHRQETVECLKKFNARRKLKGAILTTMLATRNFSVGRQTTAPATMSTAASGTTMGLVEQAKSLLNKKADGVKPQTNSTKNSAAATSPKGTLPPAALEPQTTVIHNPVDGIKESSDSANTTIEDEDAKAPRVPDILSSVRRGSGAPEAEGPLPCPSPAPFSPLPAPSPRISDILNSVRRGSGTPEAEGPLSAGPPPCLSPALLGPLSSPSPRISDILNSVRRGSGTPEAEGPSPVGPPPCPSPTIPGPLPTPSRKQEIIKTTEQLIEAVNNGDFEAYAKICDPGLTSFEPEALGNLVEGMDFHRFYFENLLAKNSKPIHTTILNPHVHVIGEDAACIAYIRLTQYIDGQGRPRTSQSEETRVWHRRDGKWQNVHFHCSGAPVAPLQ

N=C(N)NCCC[C@@H](NC(=O)[C@@H](CCCNC(=N)N)NC(=O)CCCCCNC(=O)[C@@H](CCCCN)NC(=O)CCCCCNC(=O)c1cn(-c2ncnc3[nH]cnc23)nn1)C(N)=O
IC50 [1]: 27000 nM | Kd [2]: 800 nM

NCCCC[C@@H](NC(=O)CCCCCNC(=O)c1ccccc1)C(=O)NCCCCCC(=O)N[C@H](CCCN=C(N)N)C(=O)N[C@H](CCCN=C(N)N)C(N)=O
IC50 [3]: 183000 nM | IC50 [1]: 360000 nM | Kd [2]: 8000 nM

NCCCC[C@@H](NC(=O)CCCCCNC(=O)c1cccc(-c2ccnc(N)n2)c1)C(=O)NCCCCCC(=O)N[C@H](CCCN=C(N)N)C(=O)N[C@H](CCCN=C(N)N)C(N)=O
IC50 [3]: 61 nM | IC50 [1]: 4600 nM | Kd [2]: 36 nM

N=C(N)NCCC[C@@H](NC(=O)[C@@H](CCCNC(=N)N)NC(=O)CCCCCNC(=O)[C@@H](CCCCN)NC(=O)CCCCCNC(=O)c1ccc(-c2ccnc(N)n2)s1)C(N)=O
IC50 [4]: 82 nM | IC50 [1]: 270 nM | Kd [2]: < 3 nM

N=C(N)NCCC[C@@H](NC(=O)[C@@H](CCCNC(=N)N)NC(=O)[C@@H](CCCNC(=N)N)NC(=O)[C@@H](CCCNC(=N)N)NC(=O)[C@@H](CCCNC(=N)N)NC(=O)[C@@H](CCCNC(=N)N)NC(=O)CCCCCNC(=O)[C@@H](CCCCN)NC(=O)CCCCCNC(=O)c1ccc(-c2ccnc(N)n2)s1)C(N)=O ({X1-Ahx}-[dK][Ahx][dR][dR][dR][dR][dR][dR]-NH2)
inhibition [5]: 41% | inhibition [6]: 46% | inhibition [7]: 25% | inhibition [8]: 10% | inhibition [9]: 22% | inhibition [10]: 6% | inhibition [11]: 82% | inhibition [12]: 33% | inhibition [13]: 44% | inhibition [14]: 8% | inhibition [15]: 4% | inhibition [16]: 83% | inhibition [17]: 112% | inhibition [18]: 112% | inhibition [19]: 99% | inhibition [20]: 69% | inhibition [21]: 21% | inhibition [22]: 70% | inhibition [23]: 97% | inhibition [24]: 95% | inhibition [25]: 104% | inhibition [26]: 97% | inhibition [27]: 80% | inhibition [28]: 100% | inhibition [29]: 92% | inhibition [30]: 100% | inhibition [31]: 104% | inhibition [32]: 97% | inhibition [33]: 103% | inhibition [34]: 108% | inhibition [35]: 106% | inhibition [36]: 24% | inhibition [37]: 93% | inhibition [38]: 91% | inhibition [39]: 38% | inhibition [40]: 79% | inhibition [41]: 90% | inhibition [42]: 105% | inhibition [43]: 78% | inhibition [44]: 106% | inhibition [45]: 106% | inhibition [46]: 106% | inhibition [47]: 97% | inhibition [48]: 103% | inhibition [49]: 97% | inhibition [50]: 97% | inhibition [51]: 91% | inhibition [52]: 26% | inhibition [53]: 65%

NCCCC[C@H](NC(=O)[C@@H](CCCN=C(N)N)NC(=O)[C@@H](CCCN=C(N)N)NC(=O)[C@@H](CCCN=C(N)N)NC(=O)[C@@H](CCCN=C(N)N)NC(=O)[C@@H](CCCN=C(N)N)NC(=O)[C@@H](CCCN=C(N)N)NC(=O)CCCCCNC(=O)[C@@H](CCCCN)NC(=O)CCCCCNC(=O)c1ccc(-c2ccnc(N)n2)s1)C(N)=O
IC50 [4]: 4.9 nM | IC50 [1]: 42 nM

Source: ChEMBL document CHEMBL1154334, “Effect of the structure of adenosine mimic of bisubstrate-analog inhibitors on their activity towards basophilic protein kinases” (Bioorg Med Chem Lett, 2009)
